Measurements from ChEMBL document CHEMBL4513216, “Probing the Open Global Health Chemical Diversity Library for Multistage-Active Starting Points for Next-Generation Antimalarials” (ACS Infect Dis, 2020).

Assay: Toxicity liver stage against HepG2, at 10uM
Assay type: cell-based
Parameters: test concentration 10 uM, cell line HepG2-A16-CD81EGFP
Conditions: human, HepG2-A16-CD81EGFP cells; read-out: INHIBITION
Summary of the method: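 Uninfected HepG2-A16-CD81EGFP cells, 3 × 10^3 per well, 1536-well, plated on prespotted compound at 10 μM final, parasite-free screening media added to match infected plates; puromycin 10 μM positive, DMSO 0.5% negative; run in parallel with 48 h PbLuc assay at 37 °C, 5% CO2; viability by CellTiter-Glo luminescence, normalized to controls.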

Compound | cytotoxicity at 10 µM [%]
CN(C(=O)c1ccco1)c1nc2c(s1)CCCC2 | 13.7
O=C(NCc1cccnc1)[C@H]1CN2CCC1C[C@@H]2Cn1cc(CO)nn1 (stereo partly specified) | -0.843
CN(C)C(=O)CO[C@H]1COCCN(C2CCOCC2)C1 | 3.64
c1cnc2c(c1)nc1n2[C@@H](CNCc2nccs2)COC1 | -2.66
COc1ccc(CN2CCOC[C@H](OCC(=O)N(C)C)C2)cc1 | 0.552
CN(C)C(=O)c1cc2ncc(C(=O)NC3CCCC3)cc2n1C | -2.63
Cc1cccc2c1ccn2CCC(=O)Nc1c2c(nn1C)CSC2 | 3.03
Cn1cc(C2SCC(=O)Nc3c2c(=O)[nH]n3C2CCOCC2)cn1 (stereo unspecified) | -0.348
CN(C)c1cccc(C(=O)NCC(O)c2cccs2)c1 (stereo unspecified) | 16.6
O=C(NCCC(O)c1ccco1)c1ccccc1Br (stereo unspecified) | 0.957
COc1ncccc1C(=O)NCCn1cnc(C)cc1=O | -0.37
COc1cccc2sc(N3CC(OC(C)=O)C3)nc12 | -6.67
CN(C)CCN1C[C@@H]2OCCN(Cc3cnn(C)c3)[C@@H]2C1 | -140
Cc1cnc(N2Cc3nccn3CC(Cn3nc(C)nc3C)C2)nc1 (stereo unspecified) | -144
CCS(=O)(=O)N1CCc2cc(C(=O)NC)c(NCC3CC3)nc2CC1 | 1.88
Cn1cc(C2CC3(CCN(C(=O)c4ccsc4)CC3)NC2=O)cn1 (stereo unspecified) | -3.7
O=C1CC(c2ccc(F)cc2)Cc2[nH]c(=O)c(C(=O)O)cc21 (stereo unspecified) | -3.65
O=C1CC(c2ccc(C(=O)O)cc2)c2ncn(-c3ccc(Cl)cc3)c2N1 (stereo unspecified) | -2.14
Cc1ccc(-c2cc(C)nc(C3CCCN3S(C)(=O)=O)n2)cc1 (stereo unspecified) | -8.27
COCCNc1nnc(-c2ccc(C)nc2)s1 | -8.55
COCCOCC(=O)N1C[C@@H]2CC[C@H](Oc3cccc(F)c3)[C@@H]2C1 | -26
Cc1c(C2CCCN(C(=O)c3cccnc3)C2)n2c(nc1=O)CCC2 (stereo unspecified) | -17.1
CN1CCCN(S(=O)(=O)c2cnn(C)c2)c2cc(Cl)ccc21 | 7.41

Compound | cytotoxicity at 10 µM [%]
CC(NCCCn1ccnc1)c1ccc(N2CCOC2=O)cc1 (stereo unspecified) | -8.48
CCN(Cc1ccc(C#N)cc1F)C(=O)CN(C)CC(N)=O | 7.52
CC(Nc1c(F)cc(C#N)cc1F)c1cccc(S(N)(=O)=O)c1 (stereo unspecified) | -4.34
COC(=O)c1ccc(C(=O)NCc2ccco2)nc1 | -3.73
COC(=O)C1CN(Cc2cc(F)ccc2Br)CCO1 (stereo unspecified) | -5.51
Cc1ccc(CNc2ccn(CCC(N)=O)n2)c(Br)c1 | -1.65
O=C(Cc1cccs1)N1CCOCC1c1ccccc1 (stereo unspecified) | -6.73
NC(=O)CCC1CCCN(c2ccc3ccc(F)cc3n2)C1 (stereo unspecified) | -0.386
O=C(Cn1cnc2ccsc2c1=O)c1ccc2c(c1)OCCO2 | 3.1
O=C(NC1CC1)C(c1ccccc1)N1CCN(Cc2ccc(Cl)s2)CC1 (stereo unspecified) | 4.46
O=C(NCc1ccc(-n2cncn2)nc1)N(CC1CCOC1)C1CC1 (stereo unspecified) | 1.74
COCc1ccccc1C(=O)NCC(O)c1ccccc1F (stereo unspecified) | -3.67
COc1cc(CNC(=O)Nc2nncs2)ccc1O | -6.29
Cc1nc2n(n1)CC(NCc1nc(C)c(C)o1)CC2 (stereo unspecified) | -0.925
COCCOc1ccc(NC(=O)N(CC2CCOC2)C2CC2)cn1 (stereo unspecified) | -1.29
Cc1ccccc1C1CCN(C(=O)CCNC(=O)C(C)(C)C)C1 (stereo unspecified) | -5.47
CC(C)(C)OC(=O)NCC1CCN(C(=O)c2ccc(F)cc2F)C1 (stereo unspecified) | 11.5
CS(=O)(=O)N1CCN(Cc2c(O)ccc3oc4c(c23)CCCC4)CC1 | 1.01
NC(=O)C1CN(Cc2c(O)ccc3oc4c(c23)CCCC4)CCO1 (stereo unspecified) | 4.48
Cc1nc(CN2CCN(C(=O)CC(C)(C)c3ccccc3)CC2)no1 | -1.96
CC(NC(=O)N(C)Cc1ccc2c(c1)OCCO2)c1nncn1C (stereo unspecified) | -2.25
Cc1cc(NC(=O)NCCc2ccccc2)n(C)n1 | -9.19
Cc1cc(NC(=O)CN2CCc3nn(C)c(=O)cc3C2)no1 | -5.04

Compound | cytotoxicity at 10 µM [%]
Cc1nn(C)c(N(C)C)c1CNCc1cccnc1N1CCOCC1 | -141
CC1CCC(NC(=O)Nc2ccc(CC(=O)N(C)C)cc2)CC1 (stereo unspecified) | 3.85
C1CN(c2nc(C3CC3)ns2)CCO1 | -2.4
CCc1ccc(C(=O)Nc2ccc(CC3CC(=O)NC3=O)cc2)s1 (stereo unspecified) | -0.95
CCNC(=O)NC1CCCN(c2ccc(C)cc2)C1=O (stereo unspecified) | 0.732
CN(CCO)C(=O)Nc1ccn(-c2cccc(C(F)(F)F)c2)n1 | 4.16
CC(c1ccco1)N(C(=O)c1cc2c([nH]c1=O)CCCC2=O)C1CC1 (stereo unspecified) | -3.21
CCC(C)n1cnc(S(=O)(=O)N(C)C)c1 (stereo unspecified) | -7.07
CCC(C)n1cnc(S(=O)(=O)N(Cc2cccnc2)C(C)C)c1 (stereo unspecified) | 0.075
O=C(CN1CCCc2c(F)cc(Br)cc21)N1CCN(C(=O)C2CC2)CC1 | -5.06
CN(C)S(=O)(=O)N1CCC(OCCCc2ccccc2)C1 (stereo unspecified) | 0.696
COCc1noc(Cc2cc(Cl)c3c(c2)OCCCO3)n1 | 0.583
COc1cccc(-c2nnn(C3CCN(CC(F)(F)F)C3=O)n2)c1 (stereo unspecified) | 3.34
CNC(=O)NC(=O)CCN1CCOC(c2ccc(Br)cc2)C1 (stereo unspecified) | -2.42
Cc1cc(Cl)c(C)c(S(=O)(=O)N2CCN(Cc3ccncc3)CC2)c1Cl | 1.76
CC(C)Oc1cc(N2CCC(C(N)=O)CC2)nc(N)n1 | 2.96
CN(C)CCNC(=O)c1ccc(OC2CCN(CC3CC3)CC2)c(Cl)c1 | -6.26
c1ccc(C2CN(c3ncnc4[nH]cnc34)CCO2)cc1 (stereo unspecified) | 9.42
CN(C)CCNc1cc(-c2ncccc2C(F)(F)F)c2cc[nH]c2n1 | 7.2
Cc1cccnc1CN1CCN(Cc2ccc(-c3cc[nH]n3)o2)CC1 | -3.57
CCCc1cc(C(=O)NCCC2=CCCCC2)[nH]n1 | -51.8
Nc1nc2c(c(NCc3ccncc3)n1)CCCC2 | 4.56
COc1ccc(CCN)cc1-c1ccc(C(N)=O)cc1 | 3.23

Compound | cytotoxicity at 10 µM [%]
COc1ccccc1Oc1ncccc1CNC(=O)C(O)C(F)(F)F (stereo unspecified) | -3.37
O=C(c1n[nH]c2c1CCC2)N1CCCC1c1nc(-c2ccccc2)no1 (stereo unspecified) | 6.43
CS(=O)(=O)N1CCN(C(=O)c2ccco2)[C@H]2CS(=O)(=O)C[C@H]21 | -6.69
Cc1nn(C)c(C)c1CN(Cc1cccn1-c1cccnc1)C(C)C | -3.16
CCC(CC)n1nc(C)cc1NC(=O)C1CCOC1 (stereo unspecified) | -5.15
CN(C)c1ncc2c(n1)CCCC2NC(=O)C1CC1 (stereo unspecified) | 4.07
CC(C)c1cc(C(=O)N2CCN(c3cccc(C(=O)O)c3)CC2)n(C)n1 | -2.95
CCn1c(CN2CCCC2)nnc1C1CCN(Cc2ccncc2)CC1 | -0.384
CSCC(=O)N[C@H]1CN(CC2CCOCC2)C[C@@H]1c1ccccc1 | -3.97
Cc1ccccc1-c1noc(C2CC(C(C)C)=NO2)n1 (stereo unspecified) | -14.6
CNC(=O)C1CCN(C(=O)c2coc(COc3ccc(OC)cc3)n2)C1 (stereo unspecified) | -1.74
COc1ccccc1Oc1ncccc1CNC(=O)C1(C)CCCNC1 (stereo unspecified) | -2.56
O=C(CCc1ccsc1)N1CCC(n2cc(CO)nn2)CC1 | -3.37
O=C1NCC2(CCCN(C(=O)Nc3cccc(-c4cscn4)c3)CC2)O1 (stereo unspecified) | -4.54
NC(=O)CNC(=O)c1cc(Cn2cnc3ccccc32)[nH]n1 | -4.2
O=S1(=O)COCCN1CCOc1ccc(F)cc1 | -0.505
COCc1ccccc1C(=O)N1CCCC1Cn1nc(C)cc1C (stereo unspecified) | -3.98
COc1c(CNC2CCOc3c(Cl)cccc32)c(C(C)C)nn1C (stereo unspecified) | 2.25
NC(=O)C1CCN(C(=O)c2ccn(-c3ccc(F)cc3)n2)CC1 | -1.34
Cn1ccc2c(C(=O)N3CCCC(c4nnc[nH]4)C3)cccc21 (stereo unspecified) | 1.92
Cc1nn(C)c(N(C)C)c1CNCCCNS(C)(=O)=O | -5.98
CCc1ccc(C(C)NC(=O)N2CCC(n3cncn3)CC2)cc1 (stereo unspecified) | -8.18
OC(CN1CCC(c2ccn[nH]2)CC1)c1ccccc1F (stereo unspecified) | -25.5

Compound | cytotoxicity at 10 µM [%]
Cc1ncccc1CNCC1CCN(CCO)CC1 | -22.5
CCCc1n[nH]c(C2CN(CCNS(C)(=O)=O)CCO2)n1 (stereo unspecified) | -0.975
CC(=O)NCCNC(=O)c1cnc(-c2ccc(C)cc2C)s1 | -7.95
CN1CCC/C1=N\S(=O)(=O)c1ccc(NC(=O)c2ccco2)cc1 | 4.56
CC(C)c1ccc(C(O)CN2CCN(Cc3nccn3C)CC2)cc1 (stereo unspecified) | -38.3
Cc1nccc(C(=O)N2CCOC(c3nc(C(C)C)n[nH]3)C2)n1 (stereo unspecified) | -15.7
CC(=O)Nc1nc(C(=O)NC(C)c2ccc(C#N)cc2)cs1 (stereo unspecified) | -10.5
O=C(Cc1cccc2cccnc12)N1CCCN(c2cccnn2)CC1 | -5.1
Cc1ncsc1C(=O)N1CCC(Nc2cccnn2)CC1 | -1.89
CCOC(=O)[C@]12CCCN(Cc3ccsc3)C[C@H]1CN(CCOC)C2 | -127
CN1CCN(C(=O)Cc2ccc(F)cc2)Cc2cccnc21 | 0.0773
CCN1CCc2[nH]nc(C(=O)N3CCCC3C)c2C1 (stereo unspecified) | -4.9
CO[C@@H]1CN(S(=O)(=O)c2cn(C)cn2)[C@@H]2CCCO[C@@H]21 | -125
CCS(=O)(=O)N1CCC2(CC1)CCn1c(-c3cnn(C)c3)cnc12 | -138
O=C(NCCc1c[nH]c2ccccc12)C1CCC(Cn2cnnn2)CC1 (stereo unspecified) | -12.7
CCCn1nccc1NC(=O)CN1CCC[C@H]1CO | -1.8
O=C(c1ccc(=O)[nH]c1)N1C[C@H]2CC[C@@H](C1)N(Cc1ccccc1)C2 | -100
O=C1NCC2=Nc3ccccc3NC(c3ccc(O)cc3)C12 (stereo unspecified) | 3.63
O=C(C1CCC1)N1C[C@H]2CC[C@@H](C1)N(S(=O)(=O)c1cccnc1)C2 | -3.65
